For ten compounds, IC50 results are on record in ChEMBL document CHEMBL1154185 (J Med Chem, 2009).

Molecules are shown by their SMILES.

For one experiment, the system named is A549. Kind of experiment: Growth inhibition of proapoptotic stimuli-resistant human A549 cells after 72 hrs by MTT assay. Format: functional, cell-based. The settings on record: Homo sapiens, A549, 72 h. In short, it runs like this: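 Cells plated 24 h in 96-well plates (10,000-40,000 cells/mL by cell type) in MEM (5% or 10% heat-inactivated FBS; with 100 μM non-essential amino acids for WI-38 and NHDF) or RPMI 10% FBS (A549), then exposed 72 h to compound up to 100 μM; MTT reduction read at 570 nm (reference 630 nm); sextuplicate.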
On the technique in general: Tetrazolium assays rely on reduction of a dye to a coloured formazan, in cell work by metabolically active cells.
As a reminder, the IC50 is the concentration that inhibits the measured activity by half. The low end stands for higher potency, the high end for lower potency. `CC(=O)O[C@H]1[C@H]2c3cc4c(cc3CN3CC[C@H](C[C@@H]1OC(C)=O)[C@H]23)OCO4`: the IC50 is > 10 µM.
On to `O[C@H]1[C@H]2c3cc4c(cc3CN3CC[C@@H](C[C@@H]1O)[C@H]23)OCO4`, for which the 50% inhibitory concentration (IC50) was > 10 µM.
On to `C1=C2CCN3Cc4cc5c(cc4[C@H](CC1)[C@@H]23)OCO5` [LYCORENE], for which the half-inhibitory concentration (IC50) is > 10 µM.
For `O[C@H]1[C@H]2c3cc4c(cc3CN3CC[C@H](C[C@@H]1O)[C@H]23)OCO4`, the IC50 is > 10 µM.
On to `CC(=O)O[C@H]1[C@H]2c3cc4c(cc3CN3CCC(=C[C@@H]1OC(C)=O)[C@H]23)OCO4`, for which the 50% inhibitory concentration (IC50) was > 10 µM.
With `[O-]c1cc2c3c(c1)c1cc4c(cc1c[n+]3CC2)OCO4` [UNGEREMINE], the concentration for half-maximal inhibition (IC50) was > 10 µM.
Consider `CC(=O)O[C@H]1[C@H]2c3cc4c(cc3CN3CC[C@@H](C[C@@H]1OC(C)=O)[C@H]23)OCO4`, for which the IC50 was > 10 µM.
Consider `COc1cc2c(cc1O)CN1CCC3=CC[C@@H](O)[C@@H]2[C@@H]31` [NORPLUVINE], for which the half-inhibitory concentration (IC50) was > 10 µM.

The same experiment, now with this note: a549.
As to `C[N+]12CCC3=C[C@H](O)[C@@H](O)[C@@H](c4cc5c(cc4C1)OCO5)[C@@H]32` (some centres undefined), the IC50 was > 10 µM.

Test system in the next experiment: not listed separately
Briefly: Growth inhibition of proapoptotic stimuli-sensitive human Hs683 cells after 72 hrs by MTT assay. Type of experiment: functional, cell-based, Hs 683. The following applies: Homo sapiens, Hs 683, 72 h. Summed up: (§1)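 MTT assay. Cells were plated at 10,000–40,000 cells/mL and left 24 h to attach, then exposed to compound for 72 h (untreated controls). Formazan was read at 570 nm (reference 630 nm). Tested up to 10 μM (first panel) or up to 100 μM (second panel). Sextuplicate. U373 grown in MEM + 5% FBS; Hs683, SK-MEL-28 and B16F10 in RPMI + 10% FBS.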
For the compound `CC(=O)O[C@H]1[C@H]2c3cc4c(cc3CN3CC[C@H](C[C@@H]1OC(C)=O)[C@H]23)OCO4`, the IC50 is > 10 µM.
On to `O[C@H]1[C@H]2c3cc4c(cc3CN3CC[C@@H](C[C@@H]1O)[C@H]23)OCO4`, for which the IC50 was > 10 µM.
The same measure, in the same setting: in the case of `C1=C2CCN3Cc4cc5c(cc4[C@H](CC1)[C@@H]23)OCO5` [LYCORENE] it was > 10 µM.
`O[C@H]1[C@H]2c3cc4c(cc3CN3CC[C@H](C[C@@H]1O)[C@H]23)OCO4`: the half-maximal inhibitory concentration (IC50) is > 10 µM.
For `CC(=O)O[C@H]1[C@H]2c3cc4c(cc3CN3CCC(=C[C@@H]1OC(C)=O)[C@H]23)OCO4`, the concentration for half-maximal inhibition (IC50) is > 10 µM.
In the case of `[O-]c1cc2c3c(c1)c1cc4c(cc1c[n+]3CC2)OCO4` [UNGEREMINE], the IC50 is > 10 µM.
On to `CC(=O)O[C@H]1[C@H]2c3cc4c(cc3CN3CC[C@@H](C[C@@H]1OC(C)=O)[C@H]23)OCO4`, for which the half-inhibitory concentration (IC50) was > 10 µM.
Consider `COc1cc2c(cc1O)CN1CCC3=CC[C@@H](O)[C@@H]2[C@@H]31` [NORPLUVINE], for which the 50% inhibitory concentration (IC50) is > 10 µM.
As to `O=C1C=C2CCN3Cc4cc5c(cc4[C@H]([C@@H]1O)[C@@H]23)OCO5`, the IC50 was > 10 µM.

The same experiment, now with this note: hs 683.
Turning to `C[N+]12CCC3=C[C@H](O)[C@@H](O)[C@@H](c4cc5c(cc4C1)OCO5)[C@@H]32` (some centres undefined), the IC50 is > 10 µM.

Test system in another experiment: not listed separately
Kind of experiment: Growth inhibition of proapoptotic stimuli-resistant human OE21 cells after 72 hrs by MTT assay. Format: functional, cell-based. The following applies: Homo sapiens, OE21, 72 h.
Turning to `CC(=O)O[C@H]1[C@H]2c3cc4c(cc3CN3CC[C@H](C[C@@H]1OC(C)=O)[C@H]23)OCO4`, the 50% inhibitory concentration (IC50) was > 10 µM.
For `O[C@H]1[C@H]2c3cc4c(cc3CN3CC[C@@H](C[C@@H]1O)[C@H]23)OCO4`, the IC50 is > 10 µM.
Take `C1=C2CCN3Cc4cc5c(cc4[C@H](CC1)[C@@H]23)OCO5` [LYCORENE]: the IC50 was > 10 µM.
On the same count and under the same terms, to `O[C@H]1[C@H]2c3cc4c(cc3CN3CC[C@H](C[C@@H]1O)[C@H]23)OCO4` belongs > 10 µM; to `CC(=O)O[C@H]1[C@H]2c3cc4c(cc3CN3CCC(=C[C@@H]1OC(C)=O)[C@H]23)OCO4`, > 10 µM; to `[O-]c1cc2c3c(c1)c1cc4c(cc1c[n+]3CC2)OCO4` [UNGEREMINE], > 10 µM.
Regarding `CC(=O)O[C@H]1[C@H]2c3cc4c(cc3CN3CC[C@@H](C[C@@H]1OC(C)=O)[C@H]23)OCO4`, the half-maximal inhibitory concentration (IC50) was > 10 µM.
Regarding `COc1cc2c(cc1O)CN1CCC3=CC[C@@H](O)[C@@H]2[C@@H]31` [NORPLUVINE], the half-inhibitory concentration (IC50) was > 10 µM.
As for `O=C1C=C2CCN3Cc4cc5c(cc4[C@H]([C@@H]1O)[C@@H]23)OCO5`, the IC50 was > 10 µM.

Still in this experiment, the particulars now being: oe21.
Turning to `C[N+]12CCC3=C[C@H](O)[C@@H](O)[C@@H](c4cc5c(cc4C1)OCO5)[C@@H]32` (some centres undefined), the half-maximal inhibitory concentration (IC50) is > 10 µM.

Test system in a further experiment: not listed separately
Kind of experiment: Growth inhibition of proapoptotic stimuli-resistant human U373 cells after 72 hrs by MTT assay. The following applies: Homo sapiens, U373 MG, 72 h. Type of experiment: functional, cell-based, U-373MG ATCC. Summed up: as §1
Consider `CC(=O)O[C@H]1[C@H]2c3cc4c(cc3CN3CC[C@H](C[C@@H]1OC(C)=O)[C@H]23)OCO4`, for which the 50% inhibitory concentration (IC50) was > 10 µM.
`O[C@H]1[C@H]2c3cc4c(cc3CN3CC[C@@H](C[C@@H]1O)[C@H]23)OCO4`: the half-inhibitory concentration (IC50) is > 10 µM.
As to `C1=C2CCN3Cc4cc5c(cc4[C@H](CC1)[C@@H]23)OCO5` [LYCORENE], the IC50 was > 10 µM.
For `O[C@H]1[C@H]2c3cc4c(cc3CN3CC[C@H](C[C@@H]1O)[C@H]23)OCO4`, the 50% inhibitory concentration (IC50) was > 10 µM.
Still for that read-out and setting: in the case of `CC(=O)O[C@H]1[C@H]2c3cc4c(cc3CN3CCC(=C[C@@H]1OC(C)=O)[C@H]23)OCO4` it was > 10 µM; in that of `[O-]c1cc2c3c(c1)c1cc4c(cc1c[n+]3CC2)OCO4` [UNGEREMINE], 8.3 µM.
Same read-out and setting: in the case of `CC(=O)O[C@H]1[C@H]2c3cc4c(cc3CN3CC[C@@H](C[C@@H]1OC(C)=O)[C@H]23)OCO4` it was > 10 µM; in that of `COc1cc2c(cc1O)CN1CCC3=CC[C@@H](O)[C@@H]2[C@@H]31` [NORPLUVINE], > 10 µM.
Same read-out and setting: in the case of `O=C1C=C2CCN3Cc4cc5c(cc4[C@H]([C@@H]1O)[C@@H]23)OCO5` it was > 10 µM.

Still in this experiment, the particulars now being: u-373mg atcc.
On to `C[N+]12CCC3=C[C@H](O)[C@@H](O)[C@@H](c4cc5c(cc4C1)OCO5)[C@@H]32` (some centres undefined), for which the IC50 was > 10 µM.

The test system of a further experiment is SK-MEL-28. Briefly: Growth inhibition of proapoptotic stimuli-resistant human SK-MEL-28 cells after 72 hrs by MTT assay. Format: functional, cell-based. The following applies: Homo sapiens, SK-MEL-28, 72 h. Summed up: as §1
As for `CC(=O)O[C@H]1[C@H]2c3cc4c(cc3CN3CC[C@H](C[C@@H]1OC(C)=O)[C@H]23)OCO4`, the IC50 is > 10 µM.
Same read-out and setting: to `O[C@H]1[C@H]2c3cc4c(cc3CN3CC[C@@H](C[C@@H]1O)[C@H]23)OCO4` belongs > 10 µM; to `C1=C2CCN3Cc4cc5c(cc4[C@H](CC1)[C@@H]23)OCO5` [LYCORENE], > 10 µM; to `O[C@H]1[C@H]2c3cc4c(cc3CN3CC[C@H](C[C@@H]1O)[C@H]23)OCO4`, > 10 µM.
Consider `CC(=O)O[C@H]1[C@H]2c3cc4c(cc3CN3CCC(=C[C@@H]1OC(C)=O)[C@H]23)OCO4`, for which the IC50 was > 10 µM.
Consider `[O-]c1cc2c3c(c1)c1cc4c(cc1c[n+]3CC2)OCO4` [UNGEREMINE], for which the IC50 is > 10 µM.
As to `CC(=O)O[C@H]1[C@H]2c3cc4c(cc3CN3CC[C@@H](C[C@@H]1OC(C)=O)[C@H]23)OCO4`, the IC50 was > 10 µM.
For the compound `COc1cc2c(cc1O)CN1CCC3=CC[C@@H](O)[C@@H]2[C@@H]31` [NORPLUVINE], the IC50 is > 10 µM.
`O=C1C=C2CCN3Cc4cc5c(cc4[C@H]([C@@H]1O)[C@@H]23)OCO5`: the half-maximal inhibitory concentration (IC50) is > 10 µM.

Still in this experiment, the particulars now being: sk-mel-28.
Turning to `C[N+]12CCC3=C[C@H](O)[C@@H](O)[C@@H](c4cc5c(cc4C1)OCO5)[C@@H]32` (some centres undefined), the half-inhibitory concentration (IC50) is > 10 µM.

Another experiment relates to B16-F10. Kind of experiment: Growth inhibition of proapoptotic stimuli-sensitive mouse B16F10 cells after 72 hrs by MTT assay. The settings on record: Mus musculus, B16-F10, 72 h. Type of experiment: functional, cell-based. In short, it runs like this:
as §1
As to `CC(=O)O[C@H]1[C@H]2c3cc4c(cc3CN3CC[C@H](C[C@@H]1OC(C)=O)[C@H]23)OCO4`, the IC50 is > 10 µM.
With `O[C@H]1[C@H]2c3cc4c(cc3CN3CC[C@@H](C[C@@H]1O)[C@H]23)OCO4`, the IC50 was > 10 µM.
The same measure, in the same setting: to `C1=C2CCN3Cc4cc5c(cc4[C@H](CC1)[C@@H]23)OCO5` [LYCORENE] belongs > 10 µM; to `O[C@H]1[C@H]2c3cc4c(cc3CN3CC[C@H](C[C@@H]1O)[C@H]23)OCO4`, > 10 µM.
With `CC(=O)O[C@H]1[C@H]2c3cc4c(cc3CN3CCC(=C[C@@H]1OC(C)=O)[C@H]23)OCO4`, the IC50 was > 10 µM.
For the compound `[O-]c1cc2c3c(c1)c1cc4c(cc1c[n+]3CC2)OCO4` [UNGEREMINE], the half-maximal inhibitory concentration (IC50) is > 10 µM.
As to `CC(=O)O[C@H]1[C@H]2c3cc4c(cc3CN3CC[C@@H](C[C@@H]1OC(C)=O)[C@H]23)OCO4`, the IC50 is > 10 µM.
As for `COc1cc2c(cc1O)CN1CCC3=CC[C@@H](O)[C@@H]2[C@@H]31` [NORPLUVINE], the IC50 is > 10 µM.
For the compound `O=C1C=C2CCN3Cc4cc5c(cc4[C@H]([C@@H]1O)[C@@H]23)OCO5`, the IC50 was > 10 µM.

Staying with this experiment, now noted: b16-f10.
For `C[N+]12CCC3=C[C@H](O)[C@@H](O)[C@@H](c4cc5c(cc4C1)OCO5)[C@@H]32` (some centres undefined), the half-maximal inhibitory concentration (IC50) was > 10 µM.
